Source: ChEMBL document CHEMBL4428108, “Carbohydrate-based peptidomimetics targeting neuropilin-1: Synthesis, molecular docking study and in vitro biological activities” (Bioorg Med Chem, 2016)
Activity calls are given as the source filed them. The rule behind the calls is not given here. Peptide text beside a SMILES is read from it.

How the values were obtained:
Neuropilin-1 [1] = biological target: T1, Neuropilin-1 (Homo sapiens, UniProt O14786); assay: Inhibition of biotinylated VEGF-A165 binding to recombinant NRP1 (unknown origin) at 100 uM measured after 2 hrs by competition binding assay relative to VEGF-A165
T1 sequence (O14786 whole entry): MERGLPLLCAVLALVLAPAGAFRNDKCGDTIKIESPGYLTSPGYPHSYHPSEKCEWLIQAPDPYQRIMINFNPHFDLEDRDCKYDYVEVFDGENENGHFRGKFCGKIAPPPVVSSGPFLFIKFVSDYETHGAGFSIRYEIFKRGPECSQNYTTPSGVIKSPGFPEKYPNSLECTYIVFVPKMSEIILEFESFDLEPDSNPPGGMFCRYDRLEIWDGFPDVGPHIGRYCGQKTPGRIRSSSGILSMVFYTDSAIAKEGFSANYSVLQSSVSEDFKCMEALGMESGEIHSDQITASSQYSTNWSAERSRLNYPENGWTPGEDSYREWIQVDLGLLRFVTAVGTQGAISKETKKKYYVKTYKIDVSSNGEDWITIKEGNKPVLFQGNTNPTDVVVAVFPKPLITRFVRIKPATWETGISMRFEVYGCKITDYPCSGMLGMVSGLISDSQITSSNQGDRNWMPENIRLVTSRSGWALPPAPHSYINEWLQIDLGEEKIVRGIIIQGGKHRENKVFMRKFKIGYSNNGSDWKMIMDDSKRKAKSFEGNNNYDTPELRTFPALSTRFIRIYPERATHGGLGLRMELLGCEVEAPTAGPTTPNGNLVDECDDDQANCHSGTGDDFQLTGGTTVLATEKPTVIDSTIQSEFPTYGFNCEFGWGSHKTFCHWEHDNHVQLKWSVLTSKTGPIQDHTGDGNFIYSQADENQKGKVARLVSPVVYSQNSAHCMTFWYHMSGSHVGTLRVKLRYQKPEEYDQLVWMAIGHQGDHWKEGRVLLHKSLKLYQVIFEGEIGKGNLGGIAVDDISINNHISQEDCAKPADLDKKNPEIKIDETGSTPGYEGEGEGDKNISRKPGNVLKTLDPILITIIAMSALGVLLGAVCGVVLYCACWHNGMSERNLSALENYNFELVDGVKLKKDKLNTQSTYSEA
In short: (§1)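 Competition ELISA. Wells coated overnight at room temperature with recombinant chimeric NRP-1 or KDR in PBS, then blocked with 0.5% BSA/PBS for 1 h at 37 °C. Biotinylated VEGF-A165 (5 ng/mL, heparin-containing blocking buffer) incubated 2 h at room temperature with or without compound; unlabelled VEGF-A165 as positive control. Bound tracer detected with streptavidin-HRP, read at 450 nm. Three independent experiments, triplicates.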

Neuropilin-1 [2] = biological target: T1, Neuropilin-1; assay: Inhibition of biotinylated VEGF-A165 binding to recombinant NRP1 (unknown origin) measured after 2 hrs by competition binding assay; in short: as §1
Neuropilin-1 [3] = biological target: T1, Neuropilin-1; assay: Binding affinity to NRP1 in HUVEC assessed as ratio of phosphorylated ERK to total ERK at 50 uM by Western blot analysis; type: cell-based
In short: (§2)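 HUVECs exposed to 50 µM compound; tuftsin as reference. Lysate protein (40 µg) resolved by SDS-PAGE and blotted to PVDF. Probed overnight at 4 °C for pAKT (Ser473), total AKT, pERK1/2 (Thr202/Tyr204) and total ERK1/2. ECL detection and densitometry. Phospho/total band ratio normalized to non-treated cells.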

Neuropilin-1 [4] = biological target: T1, Neuropilin-1; assay: Binding affinity to NRP1 in HUVEC assessed as increase in AKT phosphorylation at 50 uM by Western blot analysis; type: cell-based; in short: as §2

Compound	inhibition (Neuropilin-1 [1]) [%]	also measured
N=C(N)NCCCc1cn(C[C@@H]2O[C@H](CC(=O)NCCc3c[nH]c4ccccc34)[C@H](O)[C@@H]2O)nn1	4	–
CC1(C)O[C@@H]2[C@H](O1)[C@H](Cn1cc(CCNC(=N)N)nn1)O[C@@H]2CC(=O)NCCc1c[nH]c2ccccc12	5	–
C[C@@H](O)[C@H](N)C(=O)N[C@@H](CCCCN)C(=O)N1CCC[C@H]1C(=O)N[C@@H](CCCNC(=N)N)C(=O)O (H-TKPR-OH)	–	Ratio (Neuropilin-1 [3]): 0.88; IC50 (Neuropilin-1 [2]): 25 µM; Activity (Neuropilin-1 [4]): Active
N=C(N)NCCc1cn(C[C@@H]2O[C@H](CC(=O)NCCc3c[nH]c4ccccc34)[C@H](O)[C@@H]2O)nn1	37	–

Second part, led by results:

inhibition (Neuropilin-1 [1]) [%]	Compound	also measured
18	CC1(C)O[C@@H]2[C@H](O1)[C@H](Cn1cc(CCCNC(=N)N)nn1)O[C@@H]2CC(=O)NCCc1c[nH]c2ccccc12	–
26	CC1(C)O[C@@H]2[C@H](O1)[C@@H](CN(CCNC(=N)N)C(=N)N)O[C@@H]2CC(=O)NCCc1c[nH]c2ccccc12	–
39	CC1(C)O[C@@H]2[C@H](O1)[C@H](CN(CCCCNC(=N)N)C(=N)N)O[C@@H]2CC(=O)NCCc1c[nH]c2ccccc12	–
5	CC1(C)O[C@@H]2[C@H](O1)[C@H](CN(CCCNC(=N)N)C(=N)N)O[C@@H]2CC(=O)NCCc1c[nH]c2ccccc12	–
52	CC1(C)O[C@@H]2[C@H](O1)[C@H](CN(CCCCCNC(=N)N)C(=N)N)O[C@@H]2CC(=O)NCCc1c[nH]c2ccccc12	IC50 (Neuropilin-1 [2]): 120 µM
